These results are taken from ChEMBL document CHEMBL1177876, “Design and synthesis of 10-alkoxy-5, 6-dihydro-triazolo[4,3-d]benzo[f][1,4]oxazepine derivatives with anticonvulsant activity” (Eur J Med Chem, 2010).

The subject of data set [1] is Mus musculus. The data set is described as follows: Anticonvulsant activity in ip dosed mouse assessed as protection against maximal electroshock-induced seizures. The class given is functional. In a few lines:
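KunMing mice, 18–22 g, compounds in DMSO, given i.p. at a range of doses, groups of 10. MES test per NIH ADD program. Read-out was seizure protection, with at least three points in the 10–90% range.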
In general terms: In the maximal electroshock model the usual endpoint is tonic extension of the hind limbs.

Data set [2] deals with Mus musculus. Kind of data set: Anticonvulsant activity in mouse assessed as protection against maximal electroshock-induced seizures at 30 mg/kg, ip measured after 0.5 hrs. The class given is functional, organism-based. The arrangement: dose 30 mg/kg. An outline of the steps:
(§1)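 Phase-I MES screen in KunMing mice, 18–22 g. Compounds dissolved in DMSO and given i.p. at 30, 100 or 300 mg/kg. The MES test followed the NIH ADD protocol and was read at 0.5 h and 4 h after dosing. Six mice per group, scored as number protected/number tested.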

In data set [3] the test system is Mus musculus. The data set is described as follows: Anticonvulsant activity in mouse assessed as protection against maximal electroshock-induced seizures at 300 mg/kg, ip measured after 4 hrs. Further details: dose 300 mg/kg. The class given is functional, organism-based. In a few lines: as §1
The species entered for data set [4] is Mus musculus. The data set is described as follows: Protective index, ratio of TD50 for mouse by rotarod test to ED50 for mouse by MES test. The format is functional.
Data set [5] in a line: Neurotoxicity in ip dosed mouse assessed as time spent on rotarod by rotarod test. The format is toxicity, organism-based. As to conditions: in vivo. An outline of the steps:
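Rotarod neurotoxicity in KunMing mice, 18–22 g, compounds in DMSO given i.p. Mice were pretrained on a 3.2 cm diameter rod at 10 rpm. Toxicity was defined as failure to stay on the rod for at least 1 min in each trial.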
(In general: Falling from the rotarod earlier than controls is read as motor impairment.)

In data set [6] the test system is Mus musculus. The data set is described as follows: Anticonvulsant activity in mouse assessed as protection against maximal electroshock-induced seizures at 30 mg/kg, ip measured after 4 hrs. The format is functional, organism-based. The arrangement: dose 30 mg/kg. In a few lines:
as §1

Data set [7] concerns Mus musculus. The data set is described as follows: Anticonvulsant activity in mouse assessed as protection against maximal electroshock-induced seizures at 100 mg/kg, ip measured after 0.5 hrs. Further details: dose 100 mg/kg. The class given is functional, organism-based. An outline of the steps: as §1
For data set [8], the system named is Mus musculus. The data set is described as follows: Anticonvulsant activity in mouse assessed as protection against maximal electroshock-induced seizures at 10 mg/kg, ip measured after 4 hrs. Further details: dose 10 mg/kg. The format is functional, organism-based.
Data set [9] relates to Mus musculus. Kind of data set: Anticonvulsant activity in mouse assessed as protection against maximal electroshock-induced seizures at 100 mg/kg, ip measured after 4 hrs. The arrangement: dose 100 mg/kg. The class given is functional, organism-based. In a few lines:
as §1

For data set [10], the system named is Mus musculus. The data set is described as follows: Anticonvulsant activity in mouse assessed as protection against maximal electroshock-induced seizures at 10 mg/kg, ip measured after 0.5 hrs. The class given is functional, organism-based. The arrangement: dose 10 mg/kg.

Activity calls are given as the source filed them.

As to `c1ccc(COc2ccc3c(c2)-c2nncn2CCO3)cc1`, the ED50 with Mus musculus [1] came out at 16.4 mg/kg. The outcome with Mus musculus [2] and with Mus musculus [7] was Active. Moreover, the outcome in the data set with Mus musculus [3], in the data set on Mus musculus [6], in the data set on Mus musculus [8] and in the data set with Mus musculus [9] was inactive. Moreover, the PI in the data set listed under Mus musculus [4] came out at 4.6. Besides, the TD50 in data set [5] is 76 mg/kg.
As to `Brc1ccccc1COc1ccc2c(c1)-c1nncn1CCO2`, the 50% effective dose (ED50) in the data set on Mus musculus [1] is 41.7 mg/kg. In addition, the outcome with Mus musculus [3], in the data set with Mus musculus [6], in the data set with Mus musculus [8] and in the data set on Mus musculus [9] was inactive. Also, the PI in the data set listed under Mus musculus [4] came out at 2.6. The TD50 in data set [5] came to 110 mg/kg. Further, in the data set on Mus musculus [7], the result was Active.
Take `CCCCCCOc1ccc2c(c1)-c1nncn1CCO2`: in the data set on Mus musculus [1], the 50% effective dose (ED50) turned out to be 10 mg/kg. Moreover, the result with Mus musculus [10] and with Mus musculus [7] was Active. Also, the outcome with Mus musculus [3], with Mus musculus [6], in the data set with Mus musculus [8] and with Mus musculus [9] was inactive. Also, the PI in the data set filed under Mus musculus [4] was found to be 6. In data set [5], the TD50 came to 60 mg/kg.
`Clc1ccc(COc2ccc3c(c2)-c2nncn2CCO3)cc1`: the 50% effective dose (ED50) with Mus musculus [1] worked out at 60 mg/kg. The result in the data set with Mus musculus [3], in the data set with Mus musculus [6], with Mus musculus [8] and with Mus musculus [9] was inactive. The PI in the data set filed under Mus musculus [4] was 1.8. Besides, in data set [5], the TD50 is 110 mg/kg. In addition, in the data set on Mus musculus [7], the outcome was Active.
On to `COc1ccc2c(c1)-c1nncn1CCO2`, for which the ED50 with Mus musculus [1] was above 100 mg/kg. The outcome with Mus musculus [3], with Mus musculus [6], with Mus musculus [8] and with Mus musculus [9] was inactive.
`CCCCCCCCOc1ccc2c(c1)-c1nncn1CCO2`: the ED50 in the data set with Mus musculus [1] amounted to 11 mg/kg. Besides, the result with Mus musculus [10] and in the data set with Mus musculus [7] was Active. Further, the result in the data set with Mus musculus [3], in the data set with Mus musculus [6], in the data set on Mus musculus [8] and with Mus musculus [9] was inactive. Besides, the PI in the data set listed under Mus musculus [4] turned out to be 5.8. Further, the TD50 in data set [5] turned out to be 63.4 mg/kg.
For `Clc1cccc(COc2ccc3c(c2)-c2nncn2CCO3)c1`, the ED50 with Mus musculus [1] was found to be 82.2 mg/kg. Besides, the result in the data set on Mus musculus [3], in the data set with Mus musculus [6], with Mus musculus [8] and with Mus musculus [9] was inactive. Further, in the data set listed under Mus musculus [4], the PI was 1.5. Besides, the TD50 in data set [5] turned out to be 127 mg/kg. The result in the data set with Mus musculus [7] was Active.
Turning to `CCCCOc1ccc2c(c1)-c1nncn1CCO2`, the median effective dose (ED50) in the data set with Mus musculus [1] stood at 11 mg/kg. Moreover, the outcome in the data set on Mus musculus [10] and in the data set on Mus musculus [7] was Active. Moreover, the outcome in the data set on Mus musculus [3], in the data set with Mus musculus [6], in the data set with Mus musculus [8] and in the data set on Mus musculus [9] was inactive. Further, the PI in the data set filed under Mus musculus [4] came out at 4.2. Moreover, the TD50 in [5] worked out at 45.6 mg/kg.
As for `Brc1ccc(COc2ccc3c(c2)-c2nncn2CCO3)cc1`, in the data set with Mus musculus [1], the ED50 was above 100 mg/kg. Further, the outcome in the data set on Mus musculus [3], in the data set with Mus musculus [6], in the data set with Mus musculus [8] and in the data set on Mus musculus [9] was inactive. For the same compound, in the data set with Mus musculus [7], the result was Active.
For `CCOc1ccc2c(c1)-c1nncn1CCO2`, the ED50 with Mus musculus [1] was above 100 mg/kg. For the same compound, the outcome in the data set with Mus musculus [3], in the data set with Mus musculus [6], in the data set on Mus musculus [8] and in the data set on Mus musculus [9] was inactive. In addition, in the data set on Mus musculus [7], the result was Active.
For the compound `Clc1ccccc1COc1ccc2c(c1)-c1nncn1CCO2`, the median effective dose (ED50) with Mus musculus [1] was 38.3 mg/kg. Also, the result in the data set with Mus musculus [3], in the data set on Mus musculus [6], with Mus musculus [8] and in the data set on Mus musculus [9] was inactive. Further, the PI in the data set listed under Mus musculus [4] was found to be 2.4. In data set [5], the TD50 worked out at 91.3 mg/kg. Further, the outcome with Mus musculus [7] was Active.
With `Fc1ccc(COc2ccc3c(c2)-c2nncn2CCO3)cc1`, in the data set with Mus musculus [1], the ED50 was determined as 27.4 mg/kg. Further, the outcome in the data set with Mus musculus [3], in the data set with Mus musculus [6], in the data set on Mus musculus [8] and in the data set on Mus musculus [9] was inactive. Moreover, in the data set listed under Mus musculus [4], the PI worked out at 2.3. In data set [5], the TD50 is 63.4 mg/kg. The outcome with Mus musculus [7] was Active.
Consider `Brc1cccc(COc2ccc3c(c2)-c2nncn2CCO3)c1`, for which, in the data set on Mus musculus [1], the 50% effective dose (ED50) was determined as 25 mg/kg. For the same compound, the result with Mus musculus [3], in the data set with Mus musculus [6], with Mus musculus [8] and with Mus musculus [9] was inactive. The PI in the data set listed under Mus musculus [4] is recorded as 3.6. Moreover, the TD50 in [5] came to 91.3 mg/kg. Also, the outcome in the data set with Mus musculus [7] was Active.
Consider `Fc1cccc(COc2ccc3c(c2)-c2nncn2CCO3)c1`, for which the ED50 with Mus musculus [1] is 23.7 mg/kg. Besides, the result in the data set on Mus musculus [3], in the data set with Mus musculus [6], with Mus musculus [8] and with Mus musculus [9] was inactive. In addition, the PI in the data set filed under Mus musculus [4] worked out at 3.2. For the same compound, the TD50 in data set [5] was 76 mg/kg. In the data set with Mus musculus [7], the outcome was Active.
For the compound `CCCOc1ccc2c(c1)-c1nncn1CCO2`, the ED50 with Mus musculus [1] was determined as 19 mg/kg. In addition, the outcome in the data set on Mus musculus [3], in the data set with Mus musculus [6], in the data set on Mus musculus [8] and with Mus musculus [9] was inactive. Also, the PI in the data set filed under Mus musculus [4] is 2.9. The TD50 in data set [5] was found to be 54.8 mg/kg. Also, the result with Mus musculus [7] was Active.
For the compound `COc1ccc(COc2ccc3c(c2)-c2nncn2CCO3)cc1`, in the data set on Mus musculus [1], the ED50 was above 100 mg/kg. Besides, the result with Mus musculus [3], in the data set on Mus musculus [6], with Mus musculus [8] and in the data set on Mus musculus [9] was inactive. Besides, in the data set on Mus musculus [7], the result was Active.
For the compound `CCCCCOc1ccc2c(c1)-c1nncn1CCO2`, the ED50 in the data set on Mus musculus [1] was 15.8 mg/kg. In addition, the result in the data set on Mus musculus [10] and in the data set on Mus musculus [7] was Active. For the same compound, the outcome in the data set with Mus musculus [3], in the data set on Mus musculus [6], in the data set with Mus musculus [8] and with Mus musculus [9] was inactive. The PI in the data set filed under Mus musculus [4] stood at 3.8. The TD50 in data set [5] came out at 60 mg/kg.
Take `Cc1ccc(COc2ccc3c(c2)-c2nncn2CCO3)cc1`: in the data set on Mus musculus [1], the median effective dose (ED50) is above 100 mg/kg. In addition, the outcome in the data set with Mus musculus [3], in the data set on Mus musculus [6], in the data set on Mus musculus [8] and in the data set on Mus musculus [9] was inactive. For the same compound, the outcome in the data set on Mus musculus [7] was Active.
Turning to `Fc1ccccc1COc1ccc2c(c1)-c1nncn1CCO2`, in the data set with Mus musculus [1], the 50% effective dose (ED50) was found to be 18 mg/kg. Moreover, the outcome in the data set on Mus musculus [2] and in the data set on Mus musculus [7] was Active. The result with Mus musculus [3], in the data set on Mus musculus [6], in the data set with Mus musculus [8] and in the data set with Mus musculus [9] was inactive. Also, in the data set listed under Mus musculus [4], the PI was 5.1. Further, the TD50 in data set [5] turned out to be 91.3 mg/kg.

Broadly, the ED50 is the midpoint of the dose-response relation. As usually defined, the TD50 is the dose at which the toxic effect under study appears in half of the subjects.
